Laboratory results reported in ChEMBL document CHEMBL4342467, “Discovery of a Novel Dual-Target Inhibitor of ERK1 and ERK5 That Induces Regulated Cell Death to Overcome Compensatory Mechanism in Specific Tumor Types” (J Med Chem, 2020).
pIC50: −log10 of the molar value. The source made the active and inactive calls. No cut-off for these calls is given here.

How the values were obtained:
HeLa = experiment: Antiproliferative activity against human HeLa cells assessed as reduction in cell viability measured after 24 hrs; assay type: functional, cell-based
[1] = AUC (0 to t) in Sprague-Dawley rat at 10 mg/kg, po by LC-MS analysis; assay type: ADME, organism-based; conditions: in vivo
Procedure, shortened: (§1)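 Rats, two groups of 3; single i.v. dose 1 mg/kg or oral dose 10 mg/kg. Plasma concentration-time profiles used to derive T1/2, Tmax, Cmax, AUC0-t, AUC0-∞ and oral bioavailability. Data from triplicate testing, ± standard deviation.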

[2] = target: Mitogen-activated protein kinase 1 (Homo sapiens) (UniProt P28482); experiment: Inhibition of wild-type human full length ERK2 (M1 to S360 residues) expressed in bacterial expression system at 1 uM by Kinomescan method relative to control
Sequence of Mitogen-activated protein kinase 1 (Homo sapiens) (P28482 whole entry, the tested form may be a part): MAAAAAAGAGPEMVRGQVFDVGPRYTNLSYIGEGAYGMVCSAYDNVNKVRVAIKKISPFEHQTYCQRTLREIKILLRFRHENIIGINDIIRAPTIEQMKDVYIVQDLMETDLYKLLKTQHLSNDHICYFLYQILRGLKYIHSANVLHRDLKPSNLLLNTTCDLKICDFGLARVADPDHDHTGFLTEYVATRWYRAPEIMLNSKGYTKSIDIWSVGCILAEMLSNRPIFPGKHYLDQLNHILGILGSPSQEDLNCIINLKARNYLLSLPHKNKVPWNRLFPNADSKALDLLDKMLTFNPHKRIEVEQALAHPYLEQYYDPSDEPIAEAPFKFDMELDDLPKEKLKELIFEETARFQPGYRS
Procedure, shortened: (§2)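 KINOMEscan binding assays over a 100-kinase panel, with test compound at 1 μM. Results are given as % inhibition.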

[3] = Effect on Ras/Raf/MEK/ERK signaling in human MKN74 cells assessed as change in p38 phosphorylation at Thr180/Tyr182 residue at 0.5 uM measured up to 24 hrs by Western blot analysis; assay type: cell-based
Procedure, shortened: (§3)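 MKN-74 cells exposed to 0.5 μM for 0, 6, 12 and 24 h. Ras, Raf, p-MEK1/2, MEK1/2, p-JNK, JNK, p-p38 and p38 immunoblotted, with GAPDH as loading control.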

Mus musculus [4] = experiment: In vivo inhibition of ERK1/2 in BALB/c mouse xenografted with human MKN74 cells assessed as reduction in phosphorylated ERK1/2 expression at 50 mg/kg, po administered once daily for 16 days measured post-last dose by immunohistochemical analysis; assay type: functional, organism-based
Procedure, shortened: (§4)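 Tumors excised from control and 50 mg/kg p.o.-treated xenograft mice were immunostained for Ki-67, p-ERK1/2 and p-ERK5. Positive-cell percentage quantified and compared with control.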

[5] = Effect on Ras/Raf/MEK/ERK signaling in human MKN74 cells assessed as change in JNK phosphorylation at Thr183/Tyr185 residue at 0.5 uM measured up to 24 hrs by Western blot analysis; assay type: cell-based; procedure, shortened: as §3
[6] = target: Mitogen-activated protein kinase 7 (Homo sapiens) (UniProt Q13164); experiment: Inhibition of ERK5 in human MKN74 cells harboring siRNA assessed as reduction in ERK5 phosphorylation at 0.5 uM by immunofluorescence assay; assay type: cell-based
Sequence of Mitogen-activated protein kinase 7 (Homo sapiens) (Q13164 2-816 limits assumed): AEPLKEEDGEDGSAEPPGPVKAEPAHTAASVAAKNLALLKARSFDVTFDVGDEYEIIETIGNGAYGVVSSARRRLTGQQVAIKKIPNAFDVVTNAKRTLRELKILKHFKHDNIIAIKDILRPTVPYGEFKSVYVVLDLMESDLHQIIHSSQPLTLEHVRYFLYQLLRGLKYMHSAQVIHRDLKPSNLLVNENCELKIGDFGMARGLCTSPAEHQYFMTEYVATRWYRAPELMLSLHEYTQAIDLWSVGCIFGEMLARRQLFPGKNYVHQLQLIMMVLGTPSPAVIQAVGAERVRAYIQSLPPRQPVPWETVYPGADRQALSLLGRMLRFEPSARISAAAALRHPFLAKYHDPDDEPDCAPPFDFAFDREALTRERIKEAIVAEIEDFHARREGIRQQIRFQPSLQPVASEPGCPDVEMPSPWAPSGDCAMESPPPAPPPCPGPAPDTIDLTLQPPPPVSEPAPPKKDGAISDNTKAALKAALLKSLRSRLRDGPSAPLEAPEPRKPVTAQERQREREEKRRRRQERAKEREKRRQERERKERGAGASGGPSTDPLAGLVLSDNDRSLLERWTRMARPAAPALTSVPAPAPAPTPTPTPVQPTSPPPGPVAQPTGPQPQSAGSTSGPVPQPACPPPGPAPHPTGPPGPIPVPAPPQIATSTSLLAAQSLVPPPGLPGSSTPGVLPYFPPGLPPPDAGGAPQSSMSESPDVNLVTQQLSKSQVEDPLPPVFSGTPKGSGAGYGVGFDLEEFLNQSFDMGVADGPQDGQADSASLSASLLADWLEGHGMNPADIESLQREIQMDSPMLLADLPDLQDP
Procedure, shortened: (§5)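 ERK1/2-specific or negative-control siRNA was transfected into MKN-74 cells for the indicated times, followed by compound at 0.5 μM. p-ERK1/2 and p-ERK5 puncta were detected by immunocytochemistry.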

[7] = target: Mitogen-activated protein kinase 7 (Homo sapiens) (UniProt Q13164); experiment: Inhibition of wild-type human partial length ERK5 (M1 to A409 residues) expressed in bacterial expression system at 1 uM by Kinomescan method relative to control; procedure, shortened: as §2
[8] = target: Mitogen-activated protein kinase; ERK1/ERK2 (Homo sapiens) (UniProt P27361+P28482); experiment: Inhibition of ERK1/2 phosphorylation in human MKN74 cells harboring ERK1/2 siRNA at 0.5 uM by immunofluorescence assay; assay type: cell-based
Sequence of Mitogen-activated protein kinase; ERK1/ERK2 (Homo sapiens) (P27361 whole entry, looked up): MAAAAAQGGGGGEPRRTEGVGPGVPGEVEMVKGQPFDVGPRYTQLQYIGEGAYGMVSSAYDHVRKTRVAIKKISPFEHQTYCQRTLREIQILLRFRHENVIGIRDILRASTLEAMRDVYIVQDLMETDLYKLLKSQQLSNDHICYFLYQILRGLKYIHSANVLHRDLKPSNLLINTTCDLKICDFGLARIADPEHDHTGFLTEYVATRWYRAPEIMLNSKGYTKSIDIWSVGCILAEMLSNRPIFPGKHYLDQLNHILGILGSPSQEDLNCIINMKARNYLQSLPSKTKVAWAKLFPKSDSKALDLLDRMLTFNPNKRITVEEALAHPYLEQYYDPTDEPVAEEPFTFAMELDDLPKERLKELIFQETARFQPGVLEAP
Sequence of Mitogen-activated protein kinase; ERK1/ERK2 (Homo sapiens) (P28482 whole entry, looked up): as the sequence (P28482 whole entry, the tested form may be a part) above
Procedure, shortened: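 MKN-74 cells transfected with ERK1/2-specific or negative-control siRNA for the indicated times, then given 0.5 μM. p-ERK1/2 and p-ERK5 puncta detected by immunocytochemistry.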

[9] = target: Mitogen-activated protein kinase 3 (Homo sapiens) (UniProt P27361); experiment: Inhibition of ERK1 (unknown origin) at 1 uM by Z'-Lyte assay relative to control
Sequence of Mitogen-activated protein kinase 3 (Homo sapiens) (P27361 whole entry, the tested form may be a part): as the sequence (P27361 whole entry, looked up) above

HL-60 [10] = experiment: Induction of cytoplasmic vacuolization in human HL60 cells; assay type: functional, cell-based
HL-60 [11] = experiment: Antiproliferative activity against human HL60 cells assessed as reduction in cell viability measured after 24 hrs; assay type: functional, cell-based; conditions: HL-60, 24 h
Mus musculus [12] = experiment: In vivo inhibition of ERK1/2 in BALB/c mouse xenografted with human MKN74 cells assessed as reduction in ERK1/2 phosphorylation at 50 mg/kg, po administered once daily for 16 days measured post-last dose by Western blot analysis; assay type: functional, organism-based
Procedure, shortened: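 Two individual tumors excised from xenograft mice were lysed. ERK1/2, p-ERK1/2, ERK5 and p-ERK5 detected by western blot.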

[13] = target: Mitogen-activated protein kinase 1 (Homo sapiens) (UniProt P28482); experiment: Inhibition of ERK2 (unknown origin) at 1 uM by Z'-Lyte assay relative to control
[14] = target: Mitogen-activated protein kinase 7 (Homo sapiens) (UniProt Q13164); experiment: Inhibition of ERK5 in human MKN74 cells harboring ERK1/2 siRNA assessed as reduction in ERK5 phosphorylation at 0.5 uM by immunofluorescence assay; assay type: cell-based; procedure, shortened: as §5
MKN-74 [15] = experiment: Cytotoxicity against human MKN74 cells harboring ATG5 siRNA assessed as reduction in cell viability at 0.5 uM by MTT assay; assay type: functional, cell-based
Procedure, shortened: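 MKN-74 cells transfected with ATG5-specific or negative-control siRNA for the indicated times, then treated with 0.5 μM. Viability read by MTT assay.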

[16] = AUC (0 to t) in Sprague-Dawley rat at 1 mg/kg, iv by LC-MS analysis; assay type: ADME, organism-based; conditions: in vivo; procedure, shortened: as §1
MKN-74 [17] = experiment: Induction of autophagy in human MKN74 cells assessed as increase in p62 degradation at 0.5 uM measured up to 24 hrs by Western blot analysis; assay type: functional, cell-based
Procedure, shortened: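 MKN-74 cells treated with 0.5 μM; LC3 (LC3-II) and p62 levels analyzed by immunoblotting.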

[18] = target: Mitogen-activated protein kinase 3 (Homo sapiens) (UniProt P27361); experiment: Inhibition of wild-type human full length ERK1 (M1 to P379 residues) expressed in bacterial expression system at 1 uM by Kinomescan method relative to control; procedure, shortened: as §2
MKN-74 [19] = experiment: Induction of autophagy in human MKN74 cells transfected with GFP-mRFP-LC3 assessed as increase in LC3 puncta formation at 0.5 uM measured after 24 hrs by fluorescence microscopic analysis; assay type: functional, cell-based
Procedure, shortened: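 MKN-74 cells transfected with GFP-mRFP-LC3 plasmid, treated 24 h at 0.5 μM. GFP-LC3 puncta imaged by fluorescence microscopy.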

[20] = target: Mitogen-activated protein kinase 7 (Homo sapiens) (UniProt Q13164); experiment: Inhibition of ERK5 (unknown origin) at 1 uM by Z'-Lyte assay relative to control
[21] = AUC (0 to infinity) in Sprague-Dawley rat at 1 mg/kg, iv by LC-MS analysis; assay type: ADME, organism-based; parameters: dose 1 mg/kg, route intravenous, time infinity; conditions: in vivo; procedure, shortened: as §1
[22] = target: Mitogen-activated protein kinase 7 (Homo sapiens) (UniProt Q13164); experiment: Inhibition of ERK5 in human MKN74 cells assessed as reduction in ERK5 phosphorylation at T218/Y220 residue at 0.5 uM measured up to 24 hrs by Western blot analysis; assay type: cell-based
MKN-74 [23] = experiment: Induction of cytoplasmic vacuolization in human MKN74 cells; assay type: functional, cell-based
[24] = Half life in Sprague-Dawley rat at 10 mg/kg, po by LC-MS analysis; assay type: ADME, organism-based; conditions: in vivo; procedure, shortened: as §1
MKN-74 [25] = experiment: Antitumor activity against human MKN74 cells xenografted in BALB/c mouse assessed as reduction in Ki-67 positive cells at 50 mg/kg, po administered once daily for 16 days measured post-last dose by immunohistochemical analysis; assay type: functional, organism-based; procedure, shortened: as §4
[26] = AUC (0 to infinity) in Sprague-Dawley rat at 10 mg/kg, po by LC-MS analysis; assay type: ADME, organism-based; parameters: dose 10 mg/kg, route oral, time infinity; conditions: in vivo; procedure, shortened: as §1
[27] = Tmax in Sprague-Dawley rat at 10 mg/kg, po by LC-MS analysis; assay type: ADME, organism-based; conditions: in vivo
Procedure, shortened: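 Two groups of rats (3 per group) received a single dose, either 1 mg/kg i.v. or 10 mg/kg p.o. Plasma concentrations were followed to derive Tmax, Cmax, T1/2, AUC and F. Data are from triple testing (± standard deviation).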

With NC(=O)c1c(NC(=O)c2ccccc2Cl)sc2c1CCN(C(=S)Nc1ccccc1Cl)C2 the pIC50 (HeLa) was under 4.30, the AUC(0-t) [1] was 5080 ng·h/mL and the inhibition [2] was 91%. For the same compound, the Activity [3] was “inactive”, the inhibition (Mus musculus [4]) was “Active” and the Activity [5] was “inactive”. For the same compound, the inhibition [6] was “Active”, the inhibition [7] was 87% and the inhibition [8] was “Active”. The inhibition [9] was 93.5%, the Activity (HL-60 [10]) was “inactive” and the pIC50 (HL-60 [11]) was 5.90. The inhibition (Mus musculus [12]) was “Active”, the inhibition [13] was 92.7% and the inhibition [14] was “Active”. The Activity (MKN-74 [15]) was “inactive”, the AUC(0-t) [16] was 1840 ng·h/mL and the Activity (MKN-74 [17]) was “Active”. For the same compound, the inhibition [18] was 94%, the Activity (MKN-74 [19]) was “Active” and the inhibition [20] was 89.3%. For the same compound, the AUC(0-inf) [21] was 1840 ng·h/mL, the inhibition [22] was “Active” and the Activity (MKN-74 [23]) was “Active”. The half-life [24] was 74.4 min, the Activity (MKN-74 [25]) was “Active” and the AUC(0-inf) [26] was 5180 ng·h/mL. For the same compound, the Tmax [27] was 45 min.
